ChEMBL document CHEMBL5647697, “Akt inhibition synergizes with polycomb repressive complex 2 inhibition in the treatment of multiple myeloma” (2019)
Active and inactive are the calls of the source. The rule behind the calls is not given here.

Experiments:
MM1.S [1] = assay: Upregulation of EZH1 mRNA expression in human MM1.S cells at 0.03 to 3 micromo/L at 6 to 48 hrs by qRT-PCR analysis; assay type: functional, cell-based; conditions: dose 0.03-3 µmol/L, time 6-48 hrs
In short: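 EZH1 mRNA was measured by qRT-PCR in MM.1S and H929 cells. Dose series: cells were treated with graded TAS-117 for 24 h. Time course: cells were treated with 3 μmol/L for the indicated times. Fold change is after GAPDH normalization, relative to the untreated control. Data are SD of triplicates.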

MM1.S [2] = assay: Synergistic activity against human MM.1S cells assessed as combination index […] in presence of 5 uM UNC1999 for 72 hrs […] at 0.25 uM incubated for 48 hrs by MTT assay; assay type: functional
In short: (§1)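 Cells were exposed to the EZH2/EZH1 inhibitor (UNC1999 or GSK126) for 72 h in total, with the Akt inhibitor added for the last 48 h. Viability was read by MTS assay relative to untreated control cells, in triplicate. The combination index for each dose pair came from isobologram analysis.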

OPM-2/BTZ [3] = assay: Synergistic activity against human OPM-2/BTZ cells assessed as combination index preincubated in presence of 2.5 uM UNC1999 for 72 hrs followed by compound addition at 2 uM incubated for 48 hrs by MTT assay; assay type: functional
MM1.S [4] = assay: Induction of apoptosis in human MM1.S cells assessed as early apoptotic cells preincubated in presence of 5 micromol/L UNC1999 for 48 hrs followed by compound addition at 2 micromol/L incubated for 12 hrs by annexin V/PI staining based flow cytometry (reference value: 8.03%); assay type: functional; conditions: dose 2 µmol/L, at 2 µM
NCI-H929 [5] = assay: Downregulation of E2F1 protein expression in human NCI-H929 cells incubated at 0.3 to 3 micromol/L for 48 hrs by Western blot analysis; assay type: functional, cell-based; conditions: dose 0.3-3 µmol/L
In short: (§2)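 MM.1S and H929 cells given TAS-117 at the indicated doses for 48 h. Protein levels assessed by immunoblot.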

MM1.S [6] = assay: Downregulation of EZH2 protein expression in human MM1.S cells at 0.3 to 5 micromol/L for 6 to 48 hrs by Western blot analysis; assay type: functional, cell-based; conditions: dose 0.3-5 µmol/L, time 6-48 hrs
In short: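 MM.1S and H929 cells exposed to TAS-117 at the indicated doses for 48 h, or to 5 μmol/L for the indicated times. Immunoblot with GAPDH, Akt and H3 as loading controls; EZH2 quantified relative to GAPDH.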

OPM-2/BTZ [7] = assay: Downregulation of EZH2 protein expression in human OPM-2/BTZ cells at 0.3 to 5 micromol/L for 6 to 48 hrs by Western blot analysis; assay type: functional, cell-based; conditions: dose 0.3-5 µmol/L, time 6-48 hrs
MM1.S [8] = assay: (§3) Synergistic activity against human MM.1S cells assessed as combination index […] at 0.125 uM incubated for 48 hrs by […]; assay type: functional; in short: as §1
NCI-H929 [9] = assay: Induction of apoptosis in human NCI-H929 cells assessed as late apoptotic cells preincubated in presence of 5 micromol/L UNC1999 for 48 hrs followed by compound addition at 2 micromol/L incubated for 12 hrs by annexin V/PI staining based flow cytometry (reference value: […]%); assay type: functional; conditions: dose 2 µmol/L
NCI-H929 [10] = assay: Synergistic activity against human NCI-H929 cells assessed as combination index […] in presence of 5 uM GSK126 […] compound addition at 0.5 uM incubated for 48 hrs by […]; assay type: functional; in short: as §1
OPM-2 [11] = assay: Synergistic activity against human OPM-2 cells assessed as combination index preincubated in presence of 1.25 uM GSK126 for 72 hrs followed by compound addition at 2.5 uM incubated for 48 hrs by MTT assay; assay type: functional
OPM-2/BTZ [12] = assay: Synergistic activity against human OPM-2/BTZ cells assessed as combination index preincubated in presence of 2.5 uM GSK126 for 72 hrs followed by compound addition at 1 uM incubated for 48 hrs by MTT assay; assay type: functional
OPM-2 [13] = assay: Synergistic activity against human OPM-2 cells assessed as combination index preincubated in presence of 1.25 uM GSK126 for 72 hrs followed by compound addition at 5 uM incubated for 48 hrs by MTT assay; assay type: functional
MM1.S [14] = assay: Synergistic activity against human MM.1S cells assessed as combination index […] at 0.5 uM incubated for 48 hrs by […]; assay type: functional; in short: as §1
NCI-H929 [15] = assay: Downregulation of cyclin D1 protein expression in human NCI-H929 cells incubated at 0.3 to 3 micromol/L for 48 hrs by Western blot analysis; assay type: functional, cell-based; conditions: dose 0.3-3 µmol/L; in short: as §2
OPM-2/BTZ [16] = assay: Downregulation of EZH2 mRNA expression in human OPM-2/BTZ cells at 3 micromol/L after 24 hrs by qRT-PCR analysis; assay type: functional, cell-based; conditions: dose 3.0 µmol/L
MM1.S [17] = assay: Downregulation of E2F1 mRNA expression in human MM1.S cells incubated at 0.3 to 3 micromol/L for 24 hrs by qRT-PCR analysis; assay type: functional, cell-based; conditions: dose 0.3-3 µmol/L
In short: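 MM.1S and H929 cells given TAS-117 at the indicated doses for 24 h. mRNA measured by RT-qPCR, fold change after normalization to GAPDH; SD of triplicates; significance versus untreated control.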

OPM-2 [18] = assay: Synergistic activity against human OPM-2 cells assessed as combination index preincubated in presence of 5 uM GSK126 for 72 hrs followed by compound addition at 1.25 uM incubated for 48 hrs by MTT assay; assay type: functional
OPM-2 [19] = assay: Synergistic activity against human OPM-2 cells assessed as combination index preincubated in presence of 2.5 uM GSK126 for 72 hrs followed by compound addition at 2.5 uM incubated for 48 hrs by MTT assay; assay type: functional
NCI-H929 [20] = assay: Induction of apoptosis in human NCI-H929 cells assessed as viable cells at 5 micromol/L incubated for 48 hrs by annexin V/PI staining based flow cytometry (reference value: 95.6%); assay type: functional; conditions: NCI-H929, 48 h, dose 5 µmol/L, read-out: Activity
NCI-H929 [21] = assay: Synergistic activity against human NCI-H929 cells assessed as combination index preincubated in presence of 2.5 uM GSK126 […] at 0.125 uM incubated for 48 hrs by […]; assay type: functional; in short: as §1
MM1.S [22] = assay: Induction of apoptosis in human MM1.S cells assessed as necrotic cells preincubated in presence of 5 micromol/L UNC1999 for 48 hrs followed by compound addition at 2 micromol/L incubated for 12 hrs by annexin V/PI staining based flow cytometry (reference value: 0.17%); assay type: functional; conditions: dose 2 µmol/L, at 2 µM
OPM-2 [23] = assay: Synergistic activity against human OPM-2 cells assessed as combination index preincubated in presence of 1.25 uM UNC1999 for 72 hrs followed by compound addition at 2.5 uM incubated for 48 hrs by MTT assay; assay type: functional
MM1.S [24] = assay: as §3; assay type: functional; in short: as §1; remark: listed apart in the source
OPM-2/BTZ [25] = assay: Downregulation of phospho-Rb protein expression in human OPM-2/BTZ cells incubated at 0.3 to 3 micromol/L for 48 hrs by Western blot analysis; assay type: functional, cell-based; conditions: dose 0.3-3 µmol/L
OPM-2 [26] = assay: Synergistic activity against human OPM-2 cells assessed as combination index preincubated in presence of 2.5 uM GSK126 for 72 hrs followed by compound addition at 5 uM incubated for 48 hrs by MTT assay; assay type: functional
NCI-H929 [27] = assay: Upregulation of H3K27me3 protein expression in human NCI-H929 cells at 0.3 to 5 micromol/L for 6 to 48 hrs by Western blot analysis; assay type: functional, cell-based; conditions: dose 0.3-5 µmol/L, time 6-48 hrs
In short: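 H3K27me3 was detected by immunoblot in MM.1S and H929 cells. Cells were given graded TAS-117 for 48 h, or 5 μmol/L for the indicated times. Signal is quantified relative to the H3 loading control.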

`C[C@]1(O)C[C@@](N)(c2ccc(-c3nc4n(c3-c3ccccc3)COc3ccncc3-4)cc2)C1` [PIFUSERTIB] was tested, and the Activity (MM1.S [1]) was “Dose-Dependent Effect”, the CI (MM1.S [2]) was 0.237 and the CI (OPM-2/BTZ [3]) was 0.483. The Activity (MM1.S [4]) was 40.7%, the Activity (NCI-H929 [5]) was “Active” and the Activity (MM1.S [6]) was “Active”. The Activity (OPM-2/BTZ [7]) was “Active”, the CI (MM1.S [8]) was 0.532 and the Activity (NCI-H929 [9]) was 11.3%. For the same compound, the CI (NCI-H929 [10]) was 7.883, the CI (OPM-2 [11]) was 2.465 and the CI (OPM-2/BTZ [12]) was 0.359. The CI (OPM-2 [13]) was 11.425, the CI (MM1.S [14]) was 0.889 and the Activity (NCI-H929 [15]) was “Active”. For the same compound, the Activity (OPM-2/BTZ [16]) was “Active”, the Activity (MM1.S [17]) was “Active” and the CI (OPM-2 [18]) was 1.44. For the same compound, the CI (OPM-2 [19]) was 2.563, the viability at 5 µM (NCI-H929 [20]) was 82.7% and the CI (NCI-H929 [21]) was 4.094. The Activity (MM1.S [22]) was 1.04%, the CI (OPM-2 [23]) was 1.51 and the CI (MM1.S [24]) was 1.08. For the same compound, the Activity (OPM-2/BTZ [25]) was “Active”, the CI (OPM-2 [26]) was 6.9 and the Activity (NCI-H929 [27]) was “Active”.
